Laboratory results from ChEMBL document CHEMBL2406983, “Synthesis and the 5-HT6 receptor antagonistic effect of 3-arylsulfonylamino-5,6-dihydro-6-substituted pyrazolo[3,4]pyridinones for neuropathic pain treatment” (Bioorg Med Chem Lett, 2013).
pIC50: −log10 of the molar value. Activity calls are given as the source filed them. The calls are words filed in the database; no cut-off is given here.

Columns and labels:
[1] = biological target: T1, 5-hydroxytryptamine receptor 6 (Homo sapiens, UniProt P50406); assay: Antagonist activity at human 5-HT6 receptor expressed in human HeLa cells assessed as inhibition of 5-HT-induced cAMP accumulation at 10 uM pretreated for 10 mins before 5-HT addition measured after 30 mins; type: functional, cell-based
T1 sequence (P50406 whole entry): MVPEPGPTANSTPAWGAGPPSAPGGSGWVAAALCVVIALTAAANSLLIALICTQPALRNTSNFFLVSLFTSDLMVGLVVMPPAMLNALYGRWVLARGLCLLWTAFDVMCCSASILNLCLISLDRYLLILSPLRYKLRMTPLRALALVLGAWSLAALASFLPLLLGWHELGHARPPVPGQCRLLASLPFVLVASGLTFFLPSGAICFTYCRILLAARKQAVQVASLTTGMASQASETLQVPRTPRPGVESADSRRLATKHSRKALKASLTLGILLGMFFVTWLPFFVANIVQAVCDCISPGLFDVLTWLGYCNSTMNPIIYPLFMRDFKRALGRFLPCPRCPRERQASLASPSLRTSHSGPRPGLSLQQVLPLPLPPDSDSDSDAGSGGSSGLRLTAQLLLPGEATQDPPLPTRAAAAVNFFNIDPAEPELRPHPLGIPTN
Procedure, shortened: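 HeLa cells stably expressing human 5-HT6 receptor, grown at 37 °C in 5% CO2/95% air, suspended in PBS with 2 mM IBMX. Compound pretreatment 10 min, then 100 nM 5-HT stimulation for 30 min. cAMP measured by HTRF (d2-labeled cAMP plus cryptate anti-cAMP antibody, 1 h at room temperature), excitation 314 nm, emission 668 and 620 nm. Single-point inhibition read at […].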

[2] = biological target: T1, 5-hydroxytryptamine receptor 6; assay: Antagonist activity at human 5-HT6 receptor expressed in human HeLa cells assessed as inhibition of 5-HT-induced cAMP accumulation pretreated for 10 mins before 5-HT addition measured after 30 mins; type: functional, cell-based
Rattus norvegicus [3] = assay: Antiallodynic activity in rat spinal nerve ligation neuropathic pain mechanical allodynia model at 100 mg/kg, po after 5 hrs; type: functional, organism-based; parameters: dose 100 mg/kg
Procedure, shortened: (§1)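 Cold and mechanical allodynia assessed at hours after a single oral 100 mg/kg dose, n = 4 per group; gabapentin 100 mg/kg po as reference.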

Rattus norvegicus [4] = assay: Antiallodynic activity in rat spinal nerve ligation neuropathic pain mechanical allodynia model at 100 mg/kg, po after 1 to 3 hrs; type: functional, organism-based; parameters: dose 100 mg/kg; procedure, shortened: as §1
Rattus norvegicus [5] = organism: Rattus norvegicus; assay: Ratio of gabapentin antiallodynic activity to compound antiallodynic activity in rat spinal nerve ligation neuropathic pain cold allodynia model; type: functional
Rattus norvegicus [6] = assay: Antiallodynic activity in rat spinal nerve ligation neuropathic pain cold allodynia model at 100 mg/kg, po after 1 to 5 hrs; type: functional, organism-based; parameters: dose 100 mg/kg; procedure, shortened: as §1
CYP2C19 = CYP2C19 (Homo sapiens, UniProt P33261); assay: Inhibition of human CYP2C19 assessed as residual activity using miconazole as […] at 10 uM relative to control; type: ADME; details: probe miconazole, read-out: Activity
Sequence of CYP2C19 (P33261 whole entry): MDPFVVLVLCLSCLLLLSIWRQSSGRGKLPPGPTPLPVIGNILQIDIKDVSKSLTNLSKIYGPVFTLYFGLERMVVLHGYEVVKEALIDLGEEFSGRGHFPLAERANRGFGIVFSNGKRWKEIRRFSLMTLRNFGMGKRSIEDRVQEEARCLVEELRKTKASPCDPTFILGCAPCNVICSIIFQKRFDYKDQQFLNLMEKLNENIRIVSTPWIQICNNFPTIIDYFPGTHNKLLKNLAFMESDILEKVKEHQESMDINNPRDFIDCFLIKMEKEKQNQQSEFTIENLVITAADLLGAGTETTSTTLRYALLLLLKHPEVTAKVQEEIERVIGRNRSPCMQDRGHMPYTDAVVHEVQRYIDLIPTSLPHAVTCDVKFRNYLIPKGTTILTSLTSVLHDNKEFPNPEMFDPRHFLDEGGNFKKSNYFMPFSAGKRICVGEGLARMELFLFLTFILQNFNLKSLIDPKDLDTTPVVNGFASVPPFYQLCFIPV

CYP3A4 = CYP3A4 (Homo sapiens, UniProt P08684); assay: Inhibition of human CYP3A4 assessed as residual activity using ketoconazole as […] at 10 uM relative to control; type: ADME; details: probe ketoconazole, read-out: Activity
Sequence of CYP3A4 (P08684 whole entry): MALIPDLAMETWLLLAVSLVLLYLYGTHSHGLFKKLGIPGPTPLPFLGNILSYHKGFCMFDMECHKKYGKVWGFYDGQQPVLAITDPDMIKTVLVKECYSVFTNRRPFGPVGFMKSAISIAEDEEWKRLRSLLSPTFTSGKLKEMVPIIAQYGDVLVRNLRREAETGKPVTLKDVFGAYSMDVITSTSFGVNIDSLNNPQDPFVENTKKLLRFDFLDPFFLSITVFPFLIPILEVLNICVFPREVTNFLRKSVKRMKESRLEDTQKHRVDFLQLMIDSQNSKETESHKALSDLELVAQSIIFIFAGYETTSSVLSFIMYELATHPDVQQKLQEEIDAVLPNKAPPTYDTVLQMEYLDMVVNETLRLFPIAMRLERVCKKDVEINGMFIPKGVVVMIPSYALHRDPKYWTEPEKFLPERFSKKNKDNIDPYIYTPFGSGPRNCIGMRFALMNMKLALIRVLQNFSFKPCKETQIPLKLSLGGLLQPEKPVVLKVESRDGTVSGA

CYP2C9 = CYP2C9 (Homo sapiens, UniProt P11712); assay: Inhibition of human CYP2C9 assessed as residual activity using sulfaphenazol as […] at 10 uM relative to control; type: ADME; details: read-out: Activity
Sequence of CYP2C9 (P11712 whole entry): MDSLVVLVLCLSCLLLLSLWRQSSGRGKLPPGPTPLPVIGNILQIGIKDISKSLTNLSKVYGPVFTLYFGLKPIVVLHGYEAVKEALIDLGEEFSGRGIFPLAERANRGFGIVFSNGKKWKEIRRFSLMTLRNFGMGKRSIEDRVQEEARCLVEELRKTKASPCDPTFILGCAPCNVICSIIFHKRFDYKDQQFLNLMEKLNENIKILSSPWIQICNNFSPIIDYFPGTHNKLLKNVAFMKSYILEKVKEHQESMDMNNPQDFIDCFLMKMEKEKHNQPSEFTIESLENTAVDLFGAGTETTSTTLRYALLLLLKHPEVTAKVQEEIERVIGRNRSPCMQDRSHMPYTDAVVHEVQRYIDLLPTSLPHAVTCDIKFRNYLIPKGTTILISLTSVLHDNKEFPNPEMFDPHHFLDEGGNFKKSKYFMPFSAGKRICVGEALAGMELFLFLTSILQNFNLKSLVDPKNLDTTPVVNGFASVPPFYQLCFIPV

CYP2D6 = CYP2D6 (Homo sapiens, UniProt P10635); assay: Inhibition of human CYP2D6 assessed as residual activity using quinidine as […] at 10 uM relative to control; type: ADME; details: probe quinidine, read-out: Activity
Sequence of CYP2D6 (P10635 whole entry): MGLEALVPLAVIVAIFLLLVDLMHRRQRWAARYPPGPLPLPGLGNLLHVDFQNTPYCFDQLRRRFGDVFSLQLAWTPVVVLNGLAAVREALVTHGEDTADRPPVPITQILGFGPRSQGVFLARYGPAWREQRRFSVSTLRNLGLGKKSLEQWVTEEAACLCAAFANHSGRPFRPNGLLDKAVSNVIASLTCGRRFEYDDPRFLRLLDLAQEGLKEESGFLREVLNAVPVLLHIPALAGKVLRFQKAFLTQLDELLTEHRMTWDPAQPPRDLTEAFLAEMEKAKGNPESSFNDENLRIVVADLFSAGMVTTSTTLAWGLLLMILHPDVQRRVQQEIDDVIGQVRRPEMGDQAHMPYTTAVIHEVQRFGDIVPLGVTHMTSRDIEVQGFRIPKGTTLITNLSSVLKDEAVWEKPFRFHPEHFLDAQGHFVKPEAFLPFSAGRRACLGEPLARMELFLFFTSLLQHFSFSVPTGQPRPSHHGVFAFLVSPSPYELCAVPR

[7] = Metabolic stability in human liver microsomes assessed as compound remaining after 30 mins; type: ADME, Microsome; details: read-out: Stability
Procedure, shortened: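 Compounds incubated with human hepatic microsomes; percent of parent concentration remaining at 30 min.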

CYP1A2 = biological target: T2, CYP1A2 (Homo sapiens, UniProt P05177); assay: Inhibition of human CYP1A2 assessed as residual activity using alpha-naphthoflavon as […] at 10 uM relative to control; type: ADME; details: read-out: Activity
T2 sequence (P05177 whole entry): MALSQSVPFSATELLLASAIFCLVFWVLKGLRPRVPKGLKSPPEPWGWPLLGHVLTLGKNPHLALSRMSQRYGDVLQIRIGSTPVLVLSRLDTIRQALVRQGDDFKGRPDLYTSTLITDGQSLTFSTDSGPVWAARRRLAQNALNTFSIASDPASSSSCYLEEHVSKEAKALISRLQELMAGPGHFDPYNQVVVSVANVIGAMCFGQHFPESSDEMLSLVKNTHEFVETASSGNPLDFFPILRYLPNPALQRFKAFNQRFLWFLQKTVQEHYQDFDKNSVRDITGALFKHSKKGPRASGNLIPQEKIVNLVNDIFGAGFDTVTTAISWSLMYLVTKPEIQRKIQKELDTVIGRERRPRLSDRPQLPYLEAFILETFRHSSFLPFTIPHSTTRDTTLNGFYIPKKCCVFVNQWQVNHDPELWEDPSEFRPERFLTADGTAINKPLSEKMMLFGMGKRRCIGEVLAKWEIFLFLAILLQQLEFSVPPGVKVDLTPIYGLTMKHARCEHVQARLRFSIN

Structure (SMILES) | inhibition [1] [%] | pIC50 [2] | also measured
COc1ccc(N2CCc3c(NS(=O)(=O)c4ccc(F)cc4)n[nH]c3C2=O)cc1 | 30.6 | – | –
COc1ccc(S(=O)(=O)Nc2n[nH]c3c2CCN(CC2CCNCC2)C3=O)cc1 | 15.1 | – | –
COc1cccc(S(=O)(=O)Nc2n[nH]c3c2CCN(c2ccc(C)cc2)C3=O)c1 | 63.2 | 5.17 | –
O=C1c2[nH]nc(NS(=O)(=O)c3cccc4ccccc34)c2CCN1CC1CCNCC1 | 94.1 | 6.51 | Activity (Rattus norvegicus [3]): inactive; Activity (Rattus norvegicus [4]): Active; Ratio (Rattus norvegicus [5]): 5; Activity (Rattus norvegicus [6]): Active; activity at 10 µM (CYP2C19): 104%; activity at 10 µM (CYP3A4): 17.8%; activity at 10 µM (CYP2C9): 98.4%; activity at 10 µM (CYP2D6): 97.2%; remaining at 0.5 h [7]: 90.8%; activity at 10 µM (CYP1A2): 79.1%
Cc1ccc(N2CCc3c(NS(=O)(=O)c4cc(C)ccc4F)n[nH]c3C2=O)cc1 | 25.9 | – | –
Cc1ccc(N2CCc3c(NS(=O)(=O)c4ccccc4)n[nH]c3C2=O)cc1 | 23.5 | – | –
Cc1ccc(N2CCc3c(NS(=O)(=O)c4cccc(F)c4)n[nH]c3C2=O)cc1 | 18.1 | – | –
Cc1ccc(N2CCc3c(NS(=O)(=O)c4ccccc4F)n[nH]c3C2=O)cc1 | 29.6 | – | –
O=C1c2[nH]nc(NS(=O)(=O)c3ccc4ccccc4c3)c2CCN1CC1CCNCC1 | 40.9 | – | –
COc1ccc(OC)c(S(=O)(=O)Nc2n[nH]c3c2CCN(c2ccc(C)cc2)C3=O)c1 | 3.8 | – | –
CC(C)(C)c1ccc(S(=O)(=O)Nc2n[nH]c3c2CCN(CC2CCNCC2)C3=O)cc1 | 11.5 | – | –
Cc1c(Cl)cccc1S(=O)(=O)Nc1n[nH]c2c1CCN(CC1CCNCC1)C2=O | 51.7 | – | –
O=C1c2[nH]nc(NS(=O)(=O)c3cccc(Cl)c3)c2CCN1CC1CCNCC1 | 31 | – | –
COc1ccc(N2CCc3c(NS(=O)(=O)c4cccc(OC)c4)n[nH]c3C2=O)cc1 | 63.3 | 5.15 | –
COc1ccc(N2CCc3c(NS(=O)(=O)c4cccc(F)c4)n[nH]c3C2=O)cc1 | 95.2 | 6.24 | activity at 10 µM (CYP2C19): 81.8%; activity at 10 µM (CYP3A4): 19.5%; activity at 10 µM (CYP2C9): 78.6%; activity at 10 µM (CYP2D6): 87.8%; remaining at 0.5 h [7]: 96.3%; activity at 10 µM (CYP1A2): 63.5%
Cc1ccc(N2CCc3c(NS(=O)(=O)c4cccc(C(F)(F)F)c4)n[nH]c3C2=O)cc1 | 69 | 5.48 | –
Cc1ccc(F)c(S(=O)(=O)Nc2n[nH]c3c2CCN(CC2CCNCC2)C3=O)c1 | 30.6 | – | –
COc1ccc(N2CCc3c(NS(=O)(=O)c4ccccc4)n[nH]c3C2=O)cc1 | 30.6 | – | –
COc1ccc(NS(=O)(=O)c2ccc(I)cc2)cc1N1CCN(C)CC1 | 97.7 | – | –
O=C1c2[nH]nc(NS(=O)(=O)c3cccc4ccccc34)c2CCN1C1CCNCC1 | 89.5 | 6.11 | activity at 10 µM (CYP2C19): 99.8%; activity at 10 µM (CYP3A4): 16.7%; activity at 10 µM (CYP2C9): 94.5%; activity at 10 µM (CYP2D6): 95.1%; remaining at 0.5 h [7]: 101%; activity at 10 µM (CYP1A2): 67.7%
COc1ccc(S(=O)(=O)Nc2n[nH]c3c2CCN(C2CCNCC2)C3=O)cc1 | 26.1 | – | –
Cc1ccc(N2CCc3c(NS(=O)(=O)c4cccc(Cl)c4C)n[nH]c3C2=O)cc1 | 92.2 | 5.78 | –
Cc1ccc(N2CCc3c(NS(=O)(=O)c4ccc(F)cc4)n[nH]c3C2=O)cc1 | 67.9 | 5.28 | –
Cc1ccc(N2CCc3c(NS(=O)(=O)c4cccc(Cl)c4)n[nH]c3C2=O)cc1 | 5.4 | – | –
